Measurements: ChEMBL document CHEMBL1649208, “High-throughput screening identifies three inhibitor classes of the telomere resolvase from the lyme disease spirochete” (Antimicrob Agents Chemother, 2009)

Assays:
[1] = target: T1, Telomere resolvase ResT (Borrelia burgdorferi (strain ATCC 35210 / B31 / CIP 102532 / DSM4680)) (UniProt O50979); test: Inhibition of Borrelia burgdorferi telomere resolvase 164-449 sequence assessed as inhibition of DNA binding activity at 10 uM by electrophoretic mobility shift assay; settings: Borreliella burgdorferi
T1 sequence (whole entry): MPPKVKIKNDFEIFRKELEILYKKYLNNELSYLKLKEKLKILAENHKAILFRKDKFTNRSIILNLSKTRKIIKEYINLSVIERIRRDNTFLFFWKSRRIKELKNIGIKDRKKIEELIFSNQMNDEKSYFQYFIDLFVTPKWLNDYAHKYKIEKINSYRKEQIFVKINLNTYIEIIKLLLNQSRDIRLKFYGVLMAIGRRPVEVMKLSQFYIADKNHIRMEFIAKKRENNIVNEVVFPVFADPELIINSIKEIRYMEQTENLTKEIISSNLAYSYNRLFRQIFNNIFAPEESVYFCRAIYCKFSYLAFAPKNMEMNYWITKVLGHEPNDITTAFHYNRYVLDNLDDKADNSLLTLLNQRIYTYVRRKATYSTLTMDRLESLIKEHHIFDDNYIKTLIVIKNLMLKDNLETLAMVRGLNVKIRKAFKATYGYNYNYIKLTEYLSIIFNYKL

[2] = target: T1, Telomere resolvase ResT (Borrelia burgdorferi (strain ATCC 35210 / B31 / CIP 102532 / DSM4680)); test: Inhibition of Borrelia burgdorferi telomere resolvase assessed as DNA cleavage at 10 uM; settings: Borreliella burgdorferi
[3] = target: T1, Telomere resolvase ResT (Borrelia burgdorferi (strain ATCC 35210 / B31 / CIP 102532 / DSM4680)); test: Inhibition of Borrelia burgdorferi telomere resolvase assessed as inhibition of telomere resolution at 10 uM; settings: Borreliella burgdorferi
Telomere resolvase ResT = target: T2, Telomere resolvase ResT (Borrelia burgdorferi (strain ATCC 35210 / B31 / CIP 102532 / DSM4680), UniProt O50979); test: Inhibition of Borrelia burgdorferi telomere resolvase by gel-based telomere resolution assay; parameters: species or system Borreliella burgdorferi
T2 sequence (O50979 whole entry): T1 sequence (whole entry)

[4] = target: T1, Telomere resolvase ResT (Borrelia burgdorferi (strain ATCC 35210 / B31 / CIP 102532 / DSM4680)); test: Inhibition of Borrelia burgdorferi telomere resolvase assessed as reduction in DNA cleavage at 10 uM; settings: Borreliella burgdorferi
Summary of the method: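 Cleavage-step assay with 5′-bridging phosphorothiolate oligonucleotide substrate (OGCB116+OGCB117), 5.4 nM, 32P-labeled. Recombinant ResT at 165 nM, 10% DMSO final, 25 mM Tris-HCl pH 8.5, 100 mM NaCl, 1 mM EDTA, 25% glycerol. 30 min at 30°C, stopped with 0.1% SDS. Covalent protein–DNA complex resolved on 5% SDS-polyacrylamide gel, phosphorimager. Expressed relative to ResT+DMSO control.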

In the case of `O=C(O)c1ccc(-c2nc(-c3ccc(-c4ccccc4)cc3)c(-c3ccc(-c4ccccc4)cc3)[nH]2)cc1`, the % binding relative to control [1] is reported as 33%, the % cleavage relative to control [2] is reported as 43% and the inhibition [3] is reported as ≥ 70%. For the same compound, the IC50 (Telomere resolvase ResT) was 9.52 µM.

In the case of `O=C(O)CCCCCCCCCCCCC1C=CCC1` (centres undefined), the % binding relative to control [1] is reported as 5%, the % cleavage relative to control [2] is reported as 75% and the inhibition [3] is reported as ≥ 70%. It also gave an IC50 (Telomere resolvase ResT) of 2.62 µM.

`COc1cc(O)c2c(c1)oc(=O)c1c3cc(O)c(O)cc3oc21` [WEDELOLACTONE] was tested, and the inhibition [4] was 6%, the inhibition [3] was ≥ 70% and the IC50 (Telomere resolvase ResT) was 8.67 µM.

In the case of `C[C@H](CCC(=O)O)[C@H]1CC[C@H]2[C@@H]3CC[C@@H]4CCCC[C@]4(C)[C@H]3CC[C@@]12C`, the % binding relative to control [1] is reported as 14%, the % cleavage relative to control [2] is reported as 79% and the inhibition [3] is reported as ≥ 70%. The IC50 (Telomere resolvase ResT) was 1.96 µM.

With `O=C(O)c1ccc2c3c(cccc13)C(=O)N(c1ccc(-c3nc4ccc(N5C(=O)c6cccc7c(C(=O)O)ccc(c67)C5=O)cc4[nH]3)cc1)C2=O` the % binding relative to control [1] was 16%, the % cleavage relative to control [2] was 65% and the inhibition [3] was ≥ 70%. It also gave an IC50 (Telomere resolvase ResT) of 3.16 µM.
